Legend:
Format in all cases: functional
Rattus norvegicus [1] = experiment: Percent change from pre-treatment in Triglycerides level at 97 mg/kg after 1 week.
Method in brief: (§1)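 Female obese Zucker fatty rats Crl:(Zuc)-faBR, 10–12 weeks old (400–500 g), n=3–4, fed chow. Dosed by oral gavage once daily in 20% EtOH/80% PEG-200 for up to 14 days. Serum taken after a 6 h fast before dosing, at day 7 (orbital plexus) and at day 14 (cardiac puncture). TG by enzymatic kit on analyzer. HDL-C and non-HDL-C from Superose 6 gel-filtration profile area × total cholesterol. Results given as % change from pretreatment.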

Rattus norvegicus [2] = experiment: Percent change from pre-treatment in HDL-Cholesterol level at 97 mg/kg after 2 weeks.; method in brief: as §1
Rattus norvegicus [3] = species on record: Rattus norvegicus; experiment: In vitro inhibitory concentration against lipid synthesis in primary rat hepatocyte culture
Method in brief: (§2)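 Primary hepatocytes isolated from male Sprague-Dawley rats (Seglen method) and plated on collagen in DMEM with 20% FBS, 100 nM insulin, 25 mM glucose. Medium made serum-free after 4 h, cultured overnight to monolayers. Then 4 h incubation with 0.25 μCi [14C]-acetate/well (1 Ci/mol) and 0–300 μM compound. Lipids extracted into scintillant and counted. IC50 derived from lipid synthesis rates by nonlinear sigmoidal fit.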

Rattus norvegicus [4] = experiment: Percent change from pre-treatment in Non HDL-Cholesterol level at 97 mg/kg after 2 weeks.; method in brief: as §1
Rattus norvegicus [5] = experiment: Percent change from pre-treatment in Triglycerides level at 97 mg/kg after 2 weeks.; method in brief: as §1
Rattus norvegicus [6] = experiment: Percent change from pre-treatment in Non HDL-Cholesterol level at 97 mg/kg after 1 week.; method in brief: as §1
Rattus norvegicus [7] = experiment: Percent change from pre-treatment triglycerides level at 100 mg/Kg after 1 week; method in brief: as §1
Rattus norvegicus [8] = experiment: Percent change from pre-treatment Non HDL-Cholesterol level at 100 mg/Kg after 2 weeks; method in brief: as §1
Rattus norvegicus [9] = experiment: Percent change from pre-treatment Non HDL-Cholesterol level at 100 mg/Kg after 1 week; method in brief: as §1
Rattus norvegicus [10] = experiment: Percent change from pre-treatment HDL-Cholesterol level at 100 mg/Kg after 1 week; method in brief: as §1
Rattus norvegicus [11] = experiment: Percent change from pre-treatment triglycerides level at 100 mg/Kg after 2 weeks; method in brief: as §1
Rattus norvegicus [12] = experiment: Percent change from pre-treatment HDL-Cholesterol level at 100 mg/Kg after 2 weeks; method in brief: as §1
Rattus norvegicus [13] = experiment: Percent change from pre-treatment in Non HDL-Cholesterol level at 30 mg/kg after 1 week.; method in brief: as §1
Rattus norvegicus [14] = experiment: Percent change from pre-treatment in Triglycerides level at 30 mg/kg after 2 weeks.; method in brief: as §1
Rattus norvegicus [15] = experiment: Percent change from pre-treatment in Non HDL-Cholesterol level at 30 mg/kg after 2 weeks.; method in brief: as §1
Rattus norvegicus [16] = experiment: Percent change from pre-treatment in Triglycerides level at 30 mg/kg after 1 week.; method in brief: as §1
Rattus norvegicus [17] = experiment: Percent change from pre-treatment in HDL-Cholesterol level at 30 mg/kg after 1 week.; method in brief: as §1
Rattus norvegicus [18] = experiment: Percent change from pre-treatment in Triglycerides level at 80 mg/kg after 2 weeks; method in brief: as §1
Rattus norvegicus [19] = experiment: Percent change from pre-treatment in HDL-Cholesterol level at 80 mg/kg after 2 weeks; method in brief: as §1
Rattus norvegicus [20] = experiment: Percent change from pre-treatment in Non HDL-Cholesterol level at 80 mg/kg after 1 week; method in brief: as §1
Rattus norvegicus [21] = experiment: Percent change from pre-treatment in HDL-Cholesterol level at 80 mg/kg after 1 week; method in brief: as §1
Rattus norvegicus [22] = experiment: Percent change from pre-treatment in Non HDL-Cholesterol level at 80 mg/kg after 2 weeks; method in brief: as §1
Rattus norvegicus [23] = experiment: Percent change from pre-treatment in Triglycerides level at 80 mg/kg after 1 week; method in brief: as §1
Rattus norvegicus [24] = experiment: Percent change from pre-treatment in HDL-Cholesterol level at 30 mg/kg after 2 weeks.; method in brief: as §1
Rattus norvegicus [25] = species on record: Rattus norvegicus; experiment: In Vitro inhibitory concentration against lipid synthesis in primary rat hepatocyte culture. na=Not active; inhibition of [14C]acetate incorporation into total lipids is less than 50% at 300 uM.; method in brief: as §2

| SMILES | IC50 (Rattus norvegicus [3]) [µM] | Change (Rattus norvegicus [7]) [%] | Change (Rattus norvegicus [8]) [%] | Change (Rattus norvegicus [9]) [%] | Change (Rattus norvegicus [10]) [%] | Change (Rattus norvegicus [11]) [%] | Change (Rattus norvegicus [12]) [%] | further results |
| --- | --- | --- | --- | --- | --- | --- | --- | --- |
| CC(C)(CO)CCCC1CCC(CCCC(C)(C)CO)O1 (centres undefined) | 9 |  |  |  |  |  |  | Change (Rattus norvegicus [1]): -49%; Change (Rattus norvegicus [2]): 140%; Change (Rattus norvegicus [4]): 31%; Change (Rattus norvegicus [5]): -13%; Change (Rattus norvegicus [6]): 11% |
| CC(C)(CCCCOCCCCC(C)(C)CCC(=O)O)CCC(=O)O | 22 | -80 | -30 | -50 | 13 | -73 | 39 |  |
| CC(C)(CO)CCCCCOCCCCC(C)(C)CO | 11 |  |  |  |  |  |  | Change (Rattus norvegicus [13]): -26%; Change (Rattus norvegicus [14]): -77%; Change (Rattus norvegicus [15]): 17%; Change (Rattus norvegicus [16]): -66%; Change (Rattus norvegicus [17]): 71% |
| CC(C)(CO)Cc1cccc(Oc2cccc(CC(C)(C)CO)c2)c1 | 98 | -32 | -50 | -50 | 17 | -54 | 25 |  |
| CC(C)(CO)CCCCCCCCCC(C)(C)CO | 4 | -83 | -75 | -67 | 189 | -82 | 137 |  |
| CC(C)(CO)CCCCCCCCCCCC(C)(C)CO | 4 | -70 | 48 | -20 | -5 | -35 | -1 |  |
| CC(C)(CCCCCCCCCCCC(C)(C)C(=O)O)C(=O)O | 7 | -89 | -60 | -66 | -14 | -87 | -6 |  |
| CC(C)(CCOCCCOCCC(C)(C)C(=O)O)C(=O)O |  |  |  |  |  |  |  | Change (Rattus norvegicus [18]): 46%; Change (Rattus norvegicus [19]): -5%; Change (Rattus norvegicus [20]): -10%; Change (Rattus norvegicus [21]): -18%; Change (Rattus norvegicus [22]): 15%; Change (Rattus norvegicus [23]): 5% |
| CC(C)(CO)CCCCOCCCC(C)(C)CO | 17 |  |  |  |  |  |  | Change (Rattus norvegicus [13]): 44%; Change (Rattus norvegicus [14]): 32%; Change (Rattus norvegicus [15]): 74%; Change (Rattus norvegicus [24]): 40%; Change (Rattus norvegicus [16]): 21%; Change (Rattus norvegicus [17]): 24% |
| CC(C)(CO)CCCCOCCCCC(C)(CO)c1ccccc1 (centres undefined) | 5 | -61 | -13 | -55 | 26 | -45 | 52 |  |
| CC(C)(CO)CCCCOCCCCC(C)(C)COC1CCCCO1 (centres undefined) | 11 | -69 | -14 | -28 | 130 | -63 | 152 |  |
| CC(CO)(CCCCOCCCC(C)(CO)c1ccccc1)c1ccccc1 (centres undefined) |  |  |  |  |  |  |  | Change (Rattus norvegicus [13]): 16%; Change (Rattus norvegicus [14]): 21%; Change (Rattus norvegicus [15]): 45%; Change (Rattus norvegicus [24]): -20%; Change (Rattus norvegicus [16]): -1%; Change (Rattus norvegicus [17]): -2%; IC50 (Rattus norvegicus [25]): Not Active |
| CC(C)(CO)CCCOCCOCCCC(C)(C)CO |  | -9 | 45 | 33 | 3 | 6 | 10 | IC50 (Rattus norvegicus [25]): Not Active |
| CC(CO)(CCCOCCCC(C)(CO)c1ccccc1)c1ccccc1 (centres undefined) | 130 | -27 | -26 | -32 | 7 | -18 | 5 |  |
| CC(C)(Cc1cccc(Oc2cccc(CC(C)(C)C(=O)O)c2)c1)C(=O)O | 53 | -46 | -21 | -59 | 20 | -27 | 16 |  |
| CC(C)(CCCCOCCCCC(C)(C)COC1CCCCO1)COC1CCCCO1 (centres undefined) | 20 | -1 | 92 | 46 | 43 | 22 | 79 |  |
| CC(C)(CO)CCCC1CCCC(CCCC(C)(C)CO)O1 (centres undefined) | 39 | -74 | -31 | -70 | 75 | -46 |  |  |
| CC(C)(CCCOCCOCCCC(C)(C)C(=O)O)C(=O)O | 72 | -24 | -13 | -38 | -6 | -13 | -4 |  |
| CC(C)(CO)CCCOCCCC(C)(C)CO |  |  |  |  |  |  |  | Change (Rattus norvegicus [13]): 7%; Change (Rattus norvegicus [14]): 77%; Change (Rattus norvegicus [15]): 58%; Change (Rattus norvegicus [24]): -8%; Change (Rattus norvegicus [16]): 21%; Change (Rattus norvegicus [17]): -13%; IC50 (Rattus norvegicus [25]): Not Active |
